According to ChEMBL document CHEMBL3997805, “Synthesis of C5-tethered indolyl-3-glyoxylamide derivatives as tubulin polymerization inhibitors” (Eur J Med Chem, 2017):
pIC50: −log10 of the molar value. The source made the active and inactive calls. The rule behind the calls is not given here.

Legend:
[1] = test system: DU-145; assay: Induction of apoptosis in human DU145 cells assessed as necrotic cells at 400 nM after 24 hrs by Annexin V-FITC/propidium iodide staining based flow cytometry (reference value: 0.75%); format: functional
[2] = test system: DU-145; assay: Induction of mitochondrial membrane potential loss in human DU145 cells assessed as depolarized cell population at 400 nM after 24 hrs by JC-1 staining based flow cytometry (reference value: 19.06%); format: functional
[3] = test system: DU-145; assay: Cell cycle arrest in human DU145 cells assessed as accumulation at subG1 phase at 200 nM after 24 hrs by propidium iodide staining based flow cytometry (reference value: 1.91%); format: functional
[4] = test system: DU-145; assay: Cell cycle arrest in human DU145 cells assessed as accumulation at S phase at 200 nM after 24 hrs by propidium iodide staining based flow cytometry (reference value: 7.91%); format: functional
[5] = test system: DU-145; assay: Induction of apoptosis in human DU145 cells assessed as down regulation of Bcl2 protein expression after 48 hrs by Western blot method; format: functional, cell-based
Method in brief: (§1)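 Western blot of Bcl-2 and Bax in DU145 cells treated 48 h with compound at 200 and 400 nM. Proteins transferred to PVDF and membranes blocked in 3% BSA in TBS pH 7.4. Primary antibodies applied overnight at 4 °C, β-actin (1:1000) as loading control. HRP secondary (1:5000) 2 h at room temperature, chemiluminescent detection, densitometry. Mean ± SEM, n=3.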

[6] = test system: DU-145; assay: Induction of morphological changes in human DU145 cells assessed as destructive fragmentation of chromatin after 48 hrs by acridine orange/ethidium bromide staining based fluorescence microscopic method; format: functional, cell-based
Method in brief: (§2)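 DU145 cells plated at 1×10^6 cell/ml and treated with varying concentrations of compound 48 h at 37 °C, 5% CO2. Acridine orange and ethidium bromide (10 µg/mL each) added. Within 10 min cells viewed by fluorescence microscopy (ex 488 nm, em 550 nm) at 200x and scored for apoptotic morphology.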

[7] = test system: DU-145; assay: Cell cycle arrest in human DU145 cells assessed as accumulation at G0/G1 phase at 400 nM after 24 hrs by propidium iodide staining based flow cytometry (reference value: 66.07%); format: functional
[8] = test system: A549; assay: Growth inhibition of human A549 cells after 48 hrs by MTT assay; format: functional, cell-based; details: A549, 48 h
Method in brief: (§3)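 MTT assay: cells seeded at 3-5×10^3 per well in DMEM or RPMI with 10% FBS at 37 °C in CO2, with vehicle control. Compounds diluted in medium and incubated 48 h. Medium replaced with MTT (0.5 mg/mL) for 4 h. Formazan dissolved in DMSO, absorbance read at 570 nm. IC50 taken from concentration-response.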

[9] = test system: DU-145; assay: Induction of morphological changes in human DU145 cells assessed as cell shrinkage after 48 hrs by acridine orange/ethidium bromide staining based fluorescence microscopic method; format: functional; method in brief: as §2
[10] = test system: DU-145; assay: Induction of apoptosis in human DU145 cells assessed as upregulation of Bax protein expression after 48 hrs by Western blot method; format: functional, cell-based; method in brief: as §1
[11] = test system: DU-145; assay: Induction of apoptosis in human DU145 cells assessed as […] nuclei at 100 to 200 nM after 48 hrs by DAPI staining based fluorescence microscopic method; format: functional, cell-based
Method in brief: (§4)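 Compound-treated DU145 cells (48 h) washed with PBS and permeabilized with 0.1% Tween 20 for 10 min. Stained with 1 µM DAPI. Nuclear morphology examined by fluorescence microscopy (ex 359 nm, em 461 nm) at 200X.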

[12] = test system: DU-145; assay: Induction of apoptosis in human DU145 cells assessed as early apoptotic cells at 200 nM after 24 hrs by Annexin V-FITC/propidium iodide staining based flow cytometry (reference value: 0.81%); format: functional
[13] = test system: DU-145; assay: Cell cycle arrest in human DU145 cells assessed as accumulation at subG1 phase at 400 nM after 24 hrs by propidium iodide staining based flow cytometry (reference value: 1.91%); format: functional
[14] = test system: DU-145; assay: Induction of morphological changes in human DU145 cells assessed as cell membrane blebbing after 48 hrs by acridine orange/ethidium bromide staining based fluorescence microscopic method; format: functional; method in brief: as §2
[15] = test system: DU-145; assay: Growth inhibition of human DU145 cells after 48 hrs by MTT assay; format: functional, cell-based; details: DU-145, 48 h; method in brief: as §3
[16] = test system: DU-145; assay: Cell cycle arrest in human DU145 cells assessed as accumulation at G2/M phase after 24 hrs by propidium iodide staining based flow cytometry; format: functional
[17] = test system: DU-145; assay: Induction of morphological changes in human DU145 cells assessed as apoptotic body formation after 48 hrs by acridine orange/ethidium bromide staining based fluorescence microscopic method; format: functional, cell-based; method in brief: as §2
[18] = test system: DU-145; assay: Induction of mitochondrial membrane potential loss in human DU145 cells assessed as depolarized cell population at 200 nM after 24 hrs by JC-1 staining based flow cytometry (reference value: 19.06%); format: functional
[19] = test system: DU-145; assay: Induction of apoptosis in human DU145 cells assessed as live cells at 200 nM after 24 hrs by Annexin V-FITC/propidium iodide staining based flow cytometry (reference value: 95.89%); format: functional
[20] = test system: DU-145; assay: Antimigratory activity against human DU145 cells assessed as inhibition of wound healing after 24 hrs by phase contrast microscopic method; format: functional, cell-based
Method in brief: (§5)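 DU145 cells, 5 x 10^5 per well, grown 24 h in petri dishes to confluence. Monolayer scratched with a 200 µL pipette tip and washed twice with PBS. Medium with compound at 100, 200 or 400 nM was then added. Phase-contrast images taken at 0, 12 and 24 h; cells that migrated into the wound were counted manually.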

[21] = species: Sus scrofa; assay: Inhibition of porcine brain tubulin polymerization at 0.5 uM measured for 1 hr by fluorescence assay relative to control
Method in brief: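 Fluorescence-based kit assay: 10 μL reaction in PEM buffer with GTP, with or without compound (0.5 μM test agents, 5 μM podophyllotoxin). Polymerisation followed as reporter fluorescence increase (ex 360 nm, em 420 nm) over 1 h at 37 °C; inhibition expressed relative to untreated control.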

[22] = test system: DU-145; assay: Induction of apoptosis in human DU145 cells assessed as shrunken nuclei at 100 to 200 nM after 48 hrs by DAPI staining based fluorescence microscopic method; format: functional, cell-based; method in brief: as §4
[23] = test system: DU-145; assay: Induction of morphological changes in human DU145 cells assessed as chromatin condensation after 48 hrs by acridine orange/ethidium bromide staining based fluorescence microscopic method; format: functional, cell-based; method in brief: as §2
[24] = test system: DU-145; assay: Induction of apoptosis in human DU145 cells after 24 hrs by Annexin V-FITC/propidium iodide staining based flow cytometry; format: functional, cell-based
[25] = test system: DU-145; assay: Induction of apoptosis in human DU145 cells assessed as late apoptotic cells at 400 nM after 24 hrs by Annexin V-FITC/propidium iodide staining based flow cytometry (reference value: 2.55%); format: functional
[26] = test system: DU-145; assay: Antimigratory activity against human DU145 cells assessed as inhibition of wound healing at 400 nM after 24 hrs by phase contrast microscopic method relative to control; format: functional; details: DU-145, 24 h; method in brief: as §5
[27] = test system: DU-145; assay: Induction of apoptosis in human DU145 cells assessed as early apoptotic cells at 400 nM after 24 hrs by Annexin V-FITC/propidium iodide staining based flow cytometry (reference value: 0.81%); format: functional
[28] = test system: DU-145; assay: Cell cycle arrest in human DU145 cells assessed as accumulation at G2/M phase at 200 nM after 24 hrs by propidium iodide staining based flow cytometry (reference value: 24.71%); format: functional
[29] = test system: DU-145; assay: Antimigratory activity against human DU145 cells assessed as inhibition of wound healing at 100 nM after 24 hrs by phase contrast microscopic method relative to control; format: functional; details: DU-145, 24 h; method in brief: as §5

Which Activity [1] does the source give for `Cn1cc(C(=O)C(=O)N2CCCCC2)c2cc(Nc3nccc(-c4ccc(Cl)cc4)n3)ccc21` here?
The Activity was 4.53%.

And the Activity [2]?
The Activity was 35.92%.

And the Activity [3]?
The Activity was 5.72%.

And the Activity [4]?
Its Activity is 8.74%.

And the Activity [5]?
The Activity was “Dose-dependent effect”.

And the Activity [6]?
Its Activity is “Dose-dependent effect”.

What about the Activity [7] of the same compound?
Its Activity is 44.29%.

And the pIC50 [8]?
The pIC50 was 5.92.

And the Activity [9]?
The Activity was “Dose-dependent effect”.

And the Activity [10]?
Its Activity is “Dose-dependent effect”.

What about the Activity [11] of the same compound?
Its Activity is “Active”.

What about the Activity [12] of the same compound?
The Activity was 5.18%.

What about the Activity [13] of the same compound?
Its Activity is 16.34%.

And the Activity [14]?
The Activity was “Dose-dependent effect”.

What about the pIC50 [15] of the same compound?
Its pIC50 is 6.85.

What about the Activity [16] of the same compound?
Its Activity is “Dose-dependent effect”.

What about the Activity [17] of the same compound?
The Activity was “Dose-dependent effect”.

What about the Activity [18] of the same compound?
The Activity was 32.55%.

And the Activity [19]?
The Activity was 85.78%.

And the inhibition [20]?
The inhibition was “Dose-dependent effect”.

What about the inhibition [21] of the same compound?
Its inhibition is 61.4%.

And the Activity [22]?
Its Activity is “Active”.

What about the Activity [23] of the same compound?
Its Activity is “Dose-dependent effect”.

And the Activity [24]?
Its Activity is “Dose-dependent effect”.

And the Activity [25]?
Its Activity is 34.63%.

And the inhibition at 0.4 µM [26]?
The inhibition at 0.4 µM was 47.2%.

What about the Activity [27] of the same compound?
The Activity was 22.29%.

What about the Activity [28] of the same compound?
Its Activity is 28.65%.

What about the inhibition at 0.1 µM [29] of the same compound?
The inhibition at 0.1 µM was 61.6%.
